Data taken from ChEMBL document CHEMBL1137378, “Antibacterial agent discovery using thymidylate synthase biolibrary screening” (J Med Chem, 2006).
Values after ≈ are worked out from the molar mass of the structure shown.

Key:
Thymidylate synthase [1] = biological target: Thymidylate synthase (Homo sapiens, UniProt P04818); assay: Inhibition of human thymidylate synthase
[2] = Specificity Index, Ki for human thymidylate synthase/Ki for Lactobacillus casei thymidylate synthase
Thymidylate synthase [3] = biological target: T1, Thymidylate synthase (Cryptococcus neoformans var. neoformans B-3501A, UniProt P0CS13); assay: Inhibition of Cryptococcus neoformans thymidylate synthase
T1 sequence (P0CS13 whole entry): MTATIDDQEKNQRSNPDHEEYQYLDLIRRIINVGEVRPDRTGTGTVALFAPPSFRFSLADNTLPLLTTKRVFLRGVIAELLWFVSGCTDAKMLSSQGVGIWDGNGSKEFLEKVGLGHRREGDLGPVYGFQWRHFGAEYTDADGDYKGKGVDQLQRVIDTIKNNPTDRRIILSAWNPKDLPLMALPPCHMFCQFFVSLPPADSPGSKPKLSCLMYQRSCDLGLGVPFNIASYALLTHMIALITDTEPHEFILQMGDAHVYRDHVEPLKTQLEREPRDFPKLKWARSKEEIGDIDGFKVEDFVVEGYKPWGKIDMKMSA

Homo sapiens = species: Homo sapiens; assay: Selectivity Index, Ki for human dihydrofolate reductase/Ki for human thymidylate synthase
[4] = Specificity Index, Ki for human thymidylate synthase/Ki for Cryptococcus neoformans thymidylate synthase
Summary of the method: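 Specificity index is Ki of hTS divided by Ki of the pathogen TS (LcTS, EcTS or CnTS). Each enzyme was purified to >95% and assayed spectrophotometrically at 340 nm, 20 °C. Buffer was TES 50 mM pH 7.4 with MgCl2, formaldehyde, EDTA and 2-mercaptoethanol, plus dUMP 100 µM, mTHF 140 µM and enzyme 0.07 µM.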

Thymidylate synthase [5] = biological target: T2, Thymidylate synthase (Lactobacillus casei, UniProt P00469); assay: Inhibition of Lactobacillus casei thymidylate synthase; parameters: species or system Lacticaseibacillus casei
T2 sequence (P00469 whole entry): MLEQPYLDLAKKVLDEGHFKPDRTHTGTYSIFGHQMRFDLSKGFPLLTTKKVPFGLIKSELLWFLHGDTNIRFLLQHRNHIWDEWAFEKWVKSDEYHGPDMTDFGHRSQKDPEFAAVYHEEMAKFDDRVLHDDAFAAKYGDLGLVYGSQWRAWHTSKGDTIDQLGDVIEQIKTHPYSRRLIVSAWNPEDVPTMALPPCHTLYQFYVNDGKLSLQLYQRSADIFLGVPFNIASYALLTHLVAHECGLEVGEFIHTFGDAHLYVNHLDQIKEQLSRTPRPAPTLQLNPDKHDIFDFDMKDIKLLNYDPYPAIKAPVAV

Dihydrofolate reductase = biological target: T3, Dihydrofolate reductase (Homo sapiens, UniProt P00374); assay: Inhibition of human dihydrofolate reductase
T3 sequence (P00374 whole entry): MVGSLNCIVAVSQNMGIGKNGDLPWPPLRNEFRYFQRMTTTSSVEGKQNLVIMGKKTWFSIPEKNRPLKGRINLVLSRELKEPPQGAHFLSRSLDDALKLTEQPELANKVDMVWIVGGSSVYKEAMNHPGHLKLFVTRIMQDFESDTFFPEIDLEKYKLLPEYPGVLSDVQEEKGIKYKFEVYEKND
Summary of the method: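 Purified human DHFR assayed spectrophotometrically at 25 °C by the fall in A340 on DHF reduction. Ki from steady-state kinetics.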

Listeria monocytogenes [6] = assay: Antibacterial activity against Listeria monocytogenes 3; type: functional
Summary of the method: (§1)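 Wild-type strain panel (18 Gram-positive and Gram-negative strains). Bacteria grown in Mueller-Hinton broth at 37 °C for 24 h. Exponentially growing cultures diluted in sterile liquid medium to a final inoculum of about 1 × 10⁴ CFU/mL, then exposed to increasing compound concentrations. MIC taken as the lowest concentration with no evident bacterial growth.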

Listeria monocytogenes [7] = assay: Antibacterial activity against Listeria monocytogenes 7; type: functional; summary of the method: as §1
[8] = system: Staphylococcus saprophyticus; assay: Antibacterial activity against Staphylococcus saprophyticus ATCC 15305; type: functional; summary of the method: as §1
Staphylococcus aureus [9] = assay: Antibacterial activity against Staphylococcus aureus 343; type: functional; summary of the method: as §1
Enterococcus faecalis = assay: Antibacterial activity against Enterococcus faecalis ATCCC29212; type: functional; summary of the method: as §1
Staphylococcus aureus [10] = assay: Antibacterial activity against Staphylococcus aureus ATCC 29213; type: functional; summary of the method: as §1
Listeria monocytogenes [11] = assay: Antibacterial activity against Listeria monocytogenes 4; type: functional; summary of the method: as §1
Escherichia coli [12] = assay: Antibacterial activity against Escherichia coli 256; type: functional; summary of the method: as §1
Citrobacter = assay: Antibacterial activity against Citrobacter 224; type: functional; summary of the method: as §1
Listeria monocytogenes [13] = assay: Antibacterial activity against Listeria monocytogenes ATCC 4428; type: functional; summary of the method: as §1
[14] = system: Staphylococcus haemolyticus; assay: Antibacterial activity against Staphylococcus haemolyticus ATCC 2997; type: functional; summary of the method: as §1
Listeria monocytogenes [15] = assay: Antibacterial activity against Listeria monocytogenes 5; type: functional; summary of the method: as §1
Staphylococcus aureus [16] = assay: Antibacterial activity against Staphylococcus aureus K28; type: functional; summary of the method: as §1
Listeria monocytogenes [17] = assay: Antibacterial activity against Listeria monocytogenes 6; type: functional; summary of the method: as §1
Listeria monocytogenes [18] = assay: Antibacterial activity against Listeria monocytogenes 8; type: functional; summary of the method: as §1
Staphylococcus aureus [19] = assay: Antibacterial activity against Staphylococcus aureus 341; type: functional; summary of the method: as §1
Streptococcus = assay: Antibacterial activity against Streptococcus 42; type: functional; summary of the method: as §1
Escherichia coli [20] = assay: Antibacterial activity against Escherichia coli 292; type: functional; summary of the method: as §1
Vero [21] = assay: Cytotoxicity against Vero cells measured as percent of cell growth at 25 mg/L relative to control by MTT assay; type: functional, Chlorocebus sabaeus
Summary of the method: (§2)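 VERO cells grown in MEM with 5% heat-inactivated (56 °C, 30 min) FCS, penicillin, streptomycin and L-glutamine. Cultures were watched for 2 days and live cells counted. Cells were then exposed to increasing compound concentrations; wells with cells only served as control. After 24 h, mitochondrial dehydrogenase activity was read by MTT. Trypan blue exclusion was also run.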

Vero [22] = assay: Cytotoxicity against Vero cells measured as percent of cell growth at 6.25 mg/L relative to control by MTT assay; type: functional, Chlorocebus sabaeus; summary of the method: as §2
Vero [23] = assay: Cytotoxicity against Vero cells measured as percent of cell growth at 50 mg/L relative to control by MTT assay; type: functional, Chlorocebus sabaeus; summary of the method: as §2
[24] = Specificity Index, Ki for human thymidylate synthase/Ki for Escherichia coli thymidylate synthase
Thymidylate synthase [25] = biological target: Thymidylate synthase (Escherichia coli, UniProt C3SWJ7); assay: Inhibition of Escherichia coli thymidylate synthase
Chain of Thymidylate synthase (Escherichia coli, UniProt C3SWJ7) (C3SWJ7 whole entry): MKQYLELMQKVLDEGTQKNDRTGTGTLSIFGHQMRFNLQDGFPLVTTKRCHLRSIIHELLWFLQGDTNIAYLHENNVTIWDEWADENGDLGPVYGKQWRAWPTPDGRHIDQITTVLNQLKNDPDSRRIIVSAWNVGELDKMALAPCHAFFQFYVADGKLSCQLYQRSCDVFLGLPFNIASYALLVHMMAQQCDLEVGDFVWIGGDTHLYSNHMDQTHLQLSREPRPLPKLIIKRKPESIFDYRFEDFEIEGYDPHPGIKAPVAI

Vero [26] = assay: Cytotoxicity against Vero cells measured as percent of cell growth at 1.56 mg/L relative to control by MTT assay; type: functional, Chlorocebus sabaeus; summary of the method: as §2
Vero [27] = assay: Cytotoxicity against Vero cells measured as percent of cell growth at 3.12 mg/L relative to control by MTT assay; type: functional, Chlorocebus sabaeus; summary of the method: as §2
Vero [28] = assay: Cytotoxicity against Vero cells measured as percent of cell growth at 12.05 mg/L relative to control by MTT assay; type: functional, Chlorocebus sabaeus; summary of the method: as §2

Chain of Thymidylate synthase (Homo sapiens, UniProt P04818) (P04818 whole entry): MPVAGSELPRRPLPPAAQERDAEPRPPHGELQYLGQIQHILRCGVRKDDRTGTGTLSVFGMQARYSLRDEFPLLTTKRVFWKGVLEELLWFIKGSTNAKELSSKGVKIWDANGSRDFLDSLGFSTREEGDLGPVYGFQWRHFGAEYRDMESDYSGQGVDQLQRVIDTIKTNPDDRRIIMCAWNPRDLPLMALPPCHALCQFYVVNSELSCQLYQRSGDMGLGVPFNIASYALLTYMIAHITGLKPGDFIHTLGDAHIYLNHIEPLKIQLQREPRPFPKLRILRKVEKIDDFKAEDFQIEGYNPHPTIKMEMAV

Row | Structure (SMILES) | Ratio Ki [2] | Ki (Thymidylate synthase [3]) [µM] | Selectivity index (Homo sapiens) | Ratio Ki [4] | Ki (Dihydrofolate reductase) [µM] | MIC (Listeria monocytogenes [6]) [µg/mL] | MIC (Listeria monocytogenes [7]) [µg/mL] | MIC [8] [µg/mL] | MIC (Staphylococcus aureus [9]) [µg/mL] | MIC (Enterococcus faecalis) [µg/mL] | MIC (Staphylococcus aureus [10]) [µg/mL] | MIC (Listeria monocytogenes [11]) [µg/mL] | MIC (Escherichia coli [12]) [µg/mL] | MIC (Citrobacter) [µg/mL] | MIC (Listeria monocytogenes [13]) [µg/mL] | MIC (Listeria monocytogenes [15]) [µg/mL] | MIC (Staphylococcus aureus [16]) [µg/mL] | MIC (Listeria monocytogenes [17]) [µg/mL] | MIC (Listeria monocytogenes [18]) [µg/mL] | MIC [14] [µg/mL] | further results
1 | O=C(O)c1cn(C2CC2)c2cc(N3CCNCC3)c(F)cc2c1=O [CIPROFLOXACIN] |  |  |  |  |  | 2.5 (≈ 7.54 µM) | 1 (≈ 3.02 µM) | 1 (≈ 3.02 µM) | 0.5 (≈ 1.51 µM) | 12.5 (≈ 37.7 µM) | 0.5 (≈ 1.51 µM) | 1 (≈ 3.02 µM) | > 25 | > 25 | 2.5 (≈ 7.54 µM) | 2.5 (≈ 7.54 µM) | 0.5 (≈ 1.51 µM) | 2.5 (≈ 7.54 µM) | 1 (≈ 3.02 µM) | 2.5 (≈ 7.54 µM) | MIC (Staphylococcus aureus [19]): 1.2 µg/mL (≈ 3.62 µM); MIC (Streptococcus): > 5 µg/mL; MIC (Escherichia coli [20]): > 25 µg/mL
2 | O=C1OC(c2ccc(O)cc2)(c2ccc(O)cc2)c2ccc3ccccc3c21 |  | 0.6 |  |  | 35 |  |  |  |  |  |  |  |  |  |  |  |  |  |  |  | 
3 | O=C1OC(c2ccc(O)c(Br)c2)(c2ccc(O)c(Br)c2)c2ccc(Cl)c3cccc1c23 | > 306 | 4.1 | < 0.05 | > 60 | 13 | 5 (≈ 8.92 µM) | 2.5 (≈ 4.46 µM) | 1 (≈ 1.78 µM) | 1 (≈ 1.78 µM) | 5 (≈ 8.92 µM) | 2.5 (≈ 4.46 µM) | 2.5 (≈ 4.46 µM) | > 25 | > 25 | 1 (≈ 1.78 µM) | 5 (≈ 8.92 µM) | 2.5 (≈ 4.46 µM) | 2.5 (≈ 4.46 µM) | 5 (≈ 8.92 µM) | 5 (≈ 8.92 µM) | Activity (Vero [21]): 85%; Activity (Vero [22]): 97%; Activity (Vero [23]): 61%; Ratio Ki [24]: > 60; Ki (Thymidylate synthase [25]): 4.1 µM; Activity (Vero [26]): 96%; MIC (Staphylococcus aureus [19]): 2.5 µg/mL (≈ 4.46 µM); MIC (Streptococcus): 1 µg/mL (≈ 1.78 µM); Activity (Vero [27]): 95%; MIC (Escherichia coli [20]): > 25 µg/mL; Activity (Vero [28]): 97%

Second part, led by results:

Row | Ratio Ki [2] | Ki (Thymidylate synthase [3]) [µM] | Selectivity index (Homo sapiens) | Ratio Ki [4] | Ki (Dihydrofolate reductase) [µM] | MIC (Listeria monocytogenes [6]) [µg/mL] | MIC (Listeria monocytogenes [7]) [µg/mL] | MIC [8] [µg/mL] | MIC (Staphylococcus aureus [9]) [µg/mL] | MIC (Enterococcus faecalis) [µg/mL] | MIC (Staphylococcus aureus [10]) [µg/mL] | MIC (Listeria monocytogenes [11]) [µg/mL] | MIC (Escherichia coli [12]) [µg/mL] | MIC (Citrobacter) [µg/mL] | MIC (Listeria monocytogenes [13]) [µg/mL] | MIC (Listeria monocytogenes [15]) [µg/mL] | MIC (Staphylococcus aureus [16]) [µg/mL] | MIC (Listeria monocytogenes [17]) [µg/mL] | MIC (Listeria monocytogenes [18]) [µg/mL] | Structure (SMILES) | MIC [14] [µg/mL] | further results
4 | > 4 | 16 | < 1 | > 8 | 94 |  |  |  |  |  |  |  |  |  |  |  |  |  |  | O=C1OC(c2ccc(O)c(I)c2)(c2ccc(O)c(I)c2)c2cccc3cccc1c23 |  | Ki (Thymidylate synthase [1]): > 132 µM; Ki (Thymidylate synthase [5]): 31 µM
5 | > 136 | 6.5 | < 0.05 | > 38 | 12 | 10 (≈ 22.8 µM) | 10 (≈ 22.8 µM) | 10 (≈ 22.8 µM) | 10 (≈ 22.8 µM) | 25 (≈ 57 µM) | 10 (≈ 22.8 µM) | 10 (≈ 22.8 µM) | > 50 | > 50 | 10 (≈ 22.8 µM) | 10 (≈ 22.8 µM) | 10 (≈ 22.8 µM) | 10 (≈ 22.8 µM) | 25 (≈ 57 µM) | O=C1OC(c2ccc(O)c(F)c2)(c2ccc(O)c(F)c2)c2ccc(Cl)c3cccc1c23 | 10 (≈ 22.8 µM) | Ratio Ki [24]: > 223; Ki (Thymidylate synthase [25]): 1.1 µM; MIC (Staphylococcus aureus [19]): 10 µg/mL (≈ 22.8 µM); MIC (Streptococcus): 10 µg/mL (≈ 22.8 µM); MIC (Escherichia coli [20]): > 50 µg/mL
6 |  |  |  |  | 42 |  |  |  |  |  |  |  |  |  |  |  |  |  |  | O=C1OC(c2ccc(O)c(F)c2)(c2ccc(O)c(F)c2)c2cccc3cccc1c23 |  | 
7 | > 123 | 4.5 | < 0.01 | > 54 | 3.9 |  |  |  |  |  |  |  |  |  |  |  |  |  |  | O=C1OC(c2ccc(O)c(I)c2)(c2ccc(O)c(I)c2)c2c1ccc1ccccc21 |  | Ki (Thymidylate synthase [1]): > 245 µM; Ratio Ki [24]: > 163; Ki (Thymidylate synthase [5]): 2 µM; Ki (Thymidylate synthase [25]): 1.5 µM
8 |  | 3.5 |  |  | 109 | 25 (≈ 61.8 µM) | 25 (≈ 61.8 µM) | 25 (≈ 61.8 µM) | 25 (≈ 61.8 µM) | 25 (≈ 61.8 µM) | 25 (≈ 61.8 µM) | 25 (≈ 61.8 µM) | > 50 | > 50 | 25 (≈ 61.8 µM) | 25 (≈ 61.8 µM) | 25 (≈ 61.8 µM) | 25 (≈ 61.8 µM) | 25 (≈ 61.8 µM) | O=C1OC(c2ccc(O)c(F)c2)(c2ccc(O)c(F)c2)c2ccc3ccccc3c21 | 25 (≈ 61.8 µM) | MIC (Staphylococcus aureus [19]): 25 µg/mL (≈ 61.8 µM); MIC (Streptococcus): 25 µg/mL (≈ 61.8 µM); MIC (Escherichia coli [20]): > 50 µg/mL
